Ecoli rRNA inh: inhibits bacterial ribosomal RNA function over humanized ribosomes; E. coli WT GFP vs humanized-ribosome RFP mutants, fluorescence, 24 h; hits give low values; DMSO median 0, no signal -100; GFP signal change (wild-type ribosome), % (test concentration not listed); 1.6% of 350,000 active; AID 720706;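 active = significant combined selectivity score with lowered wild-type GFP, culture density cut under 30%, mutant RFP and density less affected; inactive = any of these conditions unmet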
HIV Env fusion: inhibitors of HIV Env-mediated cell fusion | HeLa-JRFL Env/CEM21 cell fusion, luciferase | inhibition, % at 12.3 µM | 1.1% of 360,000 active;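 active = mean replicate inhibition score of at least 50 and every replicate individually at or above 50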;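 note: 0% = plate neutral controls and 100% = maraviroc near 300 nM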
miR122 inh: blocks miR-122 activity in Huh7 sensor cells; Huh7 miR-122 Renilla luciferase sensor, 48 h; neutral wells = 0, positive control = 100; activation (reporter increase), % at 12.5 µM; 0.3% of 340,000 active;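 active = mean replicate activation score at least 90 and every replicate individually at or above 90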;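 note: higher luciferase means less miR-122 activity so hits act as miR-122 inhibitors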
F508del corr: correctors of CFTR F508del function in bronchial epithelial cells. CFBE cells, YFP halide quenching; stimulated with forskolin plus potentiator P3; % fluorescence drop versus neutral controls. AID 720511. 0.36% of 350,000 active. activity (quench increase), % at 7.58 µM;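 active = mean added fluorescence quench of at least 8% versus neutral control, with both replicates also reaching 8%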;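 note: cells transiently co-express mutant CFTR-F508del with the halide-sensitive YFP; corrector assay measuring rescue of mutant channel to the surface after 24 h compound exposure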
Cneo AK release: causes C. neoformans cell lysis. AID 651654. adenylate kinase release luminescence, 4 h; normalised: neutral wells 0, clomiphene wells 100. 0.2% of 360,000 active. lysis activity, % at 15 µM;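 active = mean lysis activity across replicates of at least 80%, whatever share of replicates individually reach that level; inactive = mean lysis activity below 80%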
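Assay system: log-phase C. neoformans yeast / Quantity: yeast cell density of 5 × 10^6 cells/mL / Medium: fresh YPD growth medium / Compound: single dose / Timing: static 4 h at 37 °C with compound, 1 h detection / Measured by: adenylate kinase release luminescence / Read-out: lysis from increased AK signal / Benchmarks: Clomiphene as positive lysis control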
GSIS activator: primary screen for activators of insulin secretion dependent on glucose, INS-1E cells, GLuc reporter luminescence; INS-1E GLuc reporter insulin secretion, 2-3 h; activation, % at 16.6 µM; 0.61% of 370,000 active;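 active = lowest replicate activation of at least 40%, so every replicate reaches that level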;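 note: 0% = median of neutral control wells and 100% = median of IBMX positive control wells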
* marks the source's active call; other numbers are inactive results; nt = no result shown; [ ] = dose if it differs, or a comment. Shown are actives, neighbours in structure and some others; about 3.1% of the full set was active somewhere.

SMILES | Ecoli rRNA inh | HIV Env fusion | miR122 inh | F508del corr | Cneo AK release | GSIS activator
CO[C@H]1CN(C)C(=O)c2cc(NS(C)(=O)=O)ccc2OC[C@@H](C)N(CC2CCCCC2)C[C@@H]1C | -2 | nt | -15[16.7 µM] | 3 | -2 | -10
O=C(CSc1nc(C2CCCCC2)nc2ccccc12)N1CCCC1 | -18* | 0 | nt | 0 | nt | -5
COc1ccc(CN(C)C[C@H]2Oc3ccc(NS(=O)(=O)c4cn(C)cn4)cc3CC(=O)N([C@@H](C)CO)C[C@@H]2C)cc1 | 2 | nt | 0[16.7 µM] | -1 | -2 | 30
C[C@@H]1CN([C@@H](C)CO)C(=O)c2cc(NC(=O)Nc3cccc4ccccc34)ccc2O[C@@H](C)CCCCO[C@H]1CN(C)C(=O)Nc1cccc2ccccc12 | 3 | 33[16.7 µM] | -6[16.7 µM] | 3 | -3 | 3
CCOc1ccc(CCNC(=O)COC(=O)COc2ccc(C(=O)CC)cc2)cc1OCC | 4 | -6 | -3 | 3 | nt | 21
O=C(O)c1ccc(N/N=C/c2ccc3nccnc3c2)cc1 | -1 | 75* | -9 | -1 | nt | 35
CO[C@@H]1CN(C)C(=O)c2cc(NC(C)=O)ccc2OC[C@@H](C)N(C(=O)c2ccncc2)C[C@H]1C | 1 | -7[16.7 µM] | 4[16.7 µM] | 0 | -1 | 12
Cc1ccc(-c2nc3c(Cl)cc(C(F)(F)F)cn3c2Cc2ccsc2)cc1 | -7 | -19 | nt | 5 | nt | -18
Cc1ccccc1C(=O)Nc1nnc(-c2ccc(C(C)(C)C)cc2)s1 | nt | -28 | -5 | nt | -3 | 137*
C[C@H](O)C#Cc1ccc2c(c1)O[C@H](CN(C)Cc1ccncc1)[C@@H](C)CN([C@H](C)CO)S2(=O)=O | -4 | 6[16.7 µM] | -2[16.7 µM] | 0 | 4 | 12
CC1(C)CCCC(C)(C)N1CC(O)COCCOc1ccc(Br)cc1 (stereo not given) | nt | -3 | nt | nt | nt | 51*
COc1cc(SC)ccc1C(=O)Nc1nc2ccccc2[nH]1 | -3 | 92* | -4 | 0 | -3 | 12
CCCNC(=O)[C@H]1[C@H](CO)[C@H]2Cn3c(ccc(C4=CCCC4)c3=O)[C@@H]1N2C(=O)C1CC1 | 1 | nt | 3[16.7 µM] | 0 | 14 | 0
O=C(C[C@@H]1CC[C@@H]2[C@H](COC[C@@H](O)CN2C(=O)Nc2ccc(C(F)(F)F)cc2)O1)NCCc1ccncc1 | -58 | nt | 0[16.7 µM] | 0 | 0 | -18
C[C@@H]1CCCCO[C@@H](CN(C)C(=O)NC2CCCCC2)[C@H](C)CN([C@H](C)CO)C(=O)c2cc(N(C)C)ccc2O1 | 1 | -32[16.7 µM] | -8[16.7 µM] | 0 | 6 | -19
Cc1ccc(N2CC(C(=O)N(C)CC(=O)Nc3ccc(Cl)c(C(F)(F)F)c3)CC2=O)cc1 (stereo not given) | -36 | 31 | -3 | 9.2* | -1 | -67
COc1cc(/C=N/NC(=O)CNC(=O)c2cccs2)ccc1O | nt | 13 | -2 | nt | 4 | 46*
C/C(=N/NC(=O)c1ccc(-c2ccccc2)cc1)c1cccc(O)c1 | -26* | -8 | -12 | 3 | 2 | 2
COc1ccc(-n2ncc(S(=O)(=O)c3ccccc3)c2-c2ccc(Cl)cc2)cc1 | nt | 60* | -6 | nt | 1 | nt
CCOC(=O)c1c(CSc2ccsc2)n(C)c2cc(Br)c(O)c(CN(C)C)c12 | -34 | 87* | nt | 5 | nt | -35
COc1ccc(C(=O)N=c2sccn2C)cc1 | -4 | -10 | nt | -4 | nt | 8
O=C(Cc1ccccn1)N1[C@H](CO)[C@H]2c3ccccc3NC[C@H]21 | -1 | nt | 0[16.7 µM] | -2 | 2 | 7
CN(C(=O)COC(=O)c1cccs1)c1ccccc1 | 13 | 5 | -3 | -1 | 8 | 117*
O=C(O)CC/C(=C\c1ccc(N2CCCC2)c([N+](=O)[O-])c1)c1nc2ccccc2s1 | -40* | 1 | nt | -1 | nt | 46
COc1cc(OC)c(C2=NOC(C(=O)N3CCc4ccccc4C3)C2)cc1Cl (stereo not given) | -26* | nt | 49 | -5 | -1 | -2
N#C/C(=C/c1ccc(N2CCCCC2)o1)C(=O)Nc1ccc2ccccc2c1 | 50 | -8 | nt | 9.6* | nt | 7

Assay outcomes (PubChem BioAssay)
